{"source": "ChEMBL document CHEMBL1687818", "about": "“Mechanistic studies of the inactivation of TEM-1 and P99 by NXL104, a novel non-beta-lactam beta-lactamase inhibitor” (Antimicrob Agents Chemother, 2010)", "key": {"[1]": {"assay": "Inhibition of beta-lactamase TEM-1 assessed as inactivation rate constant by spectrophotometry", "procedure,_shortened": "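Reporter-substrate method at 37°C: purified TEM-1 at 0.25 nM was added to 100 µM nitrocefin plus inhibitor at various concentrations, and hydrolysis was followed at 485 nm for 60 s. kobs was taken from the time courses, and K and k2 came from a plot of [I]/kobs against [I]. Means of at least two independent experiments.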"}, "[2]": {"assay": "Inhibition of beta-lactamase TEM-1 assessed as inactivation rate constant for longer incubation time yield of enzyme by spectrophotometry"}}}
{"molecule": "NC(=O)[C@@H]1CC[C@@H]2CN1C(=O)N2OS(=O)(=O)O", "note": "(relative stereo)", "values": [{"measurement": "Activity", "setting": "[1]", "value": 0.11, "unit": "s⁻¹"}]}
{"molecule": "C[C@]1(Cn2ccnn2)[C@H](C(=O)O)N2C(=O)C[C@H]2S1(=O)=O", "values": [{"measurement": "Activity", "setting": "[2]", "value": 0.02, "unit": "s⁻¹"}]}
{"molecule": "O=C(O)[C@H]1/C(=C/CO)O[C@@H]2CC(=O)N21", "values": [{"measurement": "Activity", "setting": "[2]", "value": 0.03, "unit": "s⁻¹"}]}
